# EBNA-1 inh: blocks EBNA-1 binding to DNA; EBNA-1 DNA binding, fluorescence polarization; inhibition, % at 14.8 µM; hit rate 0.34% among 300,000; in the data active = inhibition above about 28%
# PP1 counter: PP1-alpha (human) inhibition in PP5 counter-screen; P62136; inhibition, % at 6.7 µM; purified PP1alpha, OMFP fluorescence; hit rate 0.9% among 320,000; AID 2235;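 active = inhibition above the mean inhibition of all tested compounds plus 3 SD, computed separately for each screening campaign, cut at about 15% in these data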
# Target sequence (P62136 whole entry, looked up): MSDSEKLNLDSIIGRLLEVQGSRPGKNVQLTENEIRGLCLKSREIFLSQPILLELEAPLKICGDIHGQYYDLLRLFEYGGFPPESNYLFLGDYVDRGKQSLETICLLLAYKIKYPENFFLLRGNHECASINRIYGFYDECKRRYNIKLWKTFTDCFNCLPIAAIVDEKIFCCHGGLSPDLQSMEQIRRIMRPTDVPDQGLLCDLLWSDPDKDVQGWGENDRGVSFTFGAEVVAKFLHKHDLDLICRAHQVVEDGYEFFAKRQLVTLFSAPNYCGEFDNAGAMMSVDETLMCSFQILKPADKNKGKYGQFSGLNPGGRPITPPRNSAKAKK
# NS3 helicase inh: inhibitors of Hepatitis C virus NS3 helicase; NS3 helicase DNA unwinding, Cy5 molecular beacon fluorescence; inhibition, % at 10.9 µM; hit rate 0.56% among 290,000;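 active = inhibition above the mean of all tested compounds plus 3 SD, set per campaign, cut at about 35% in these data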;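 note: 0% = DMSO wells and 100% = thioflavine S control wells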
#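 Assay system – hepatitis C virus NS3 helicase domain fragment enzyme · Buffer or medium – MOPS pH 6.5, MgCl2, DTT, Tween20, BSA · Reagent – Cy5/quencher beacon DNA duplex and ATP to start · Compound – single 10.9 µM dose · Timing – 1 h at 25 °C · Technique – Cy5 beacon fluorescence read at start and 1 h · Measure – % inhibition of unwinding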
# ZTA DNA inh: ZTA (EBV) inhibition in EBNA-1 counter-screen; hit rate 0.15% among 320,000; inhibition, % at 11 µM; P03206; ZTA-DNA binding, fluorescence polarization; in the data active = inhibition above about 33%
# Target sequence (P03206 whole entry, looked up): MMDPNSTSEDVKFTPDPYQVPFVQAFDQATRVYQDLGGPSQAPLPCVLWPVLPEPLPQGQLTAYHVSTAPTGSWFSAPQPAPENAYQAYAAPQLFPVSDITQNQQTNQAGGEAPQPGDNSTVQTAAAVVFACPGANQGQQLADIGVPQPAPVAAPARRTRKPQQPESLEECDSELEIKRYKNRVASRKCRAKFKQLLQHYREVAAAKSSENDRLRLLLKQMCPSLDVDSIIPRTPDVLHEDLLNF
# core dimer inh: HCV core protein dimerization inhibition. TR-FRET GST/Flag-core106 dimerization, 1536-well. inhibition, % at 5 µM. hit rate 0.33% among 300,000. AID 1899;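 active = inhibition above the mean of all tested compounds plus 3 SD, set per screening campaign, cut at about 45% in these data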
#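 Material: GST/Flag-tagged HCV core106 proteins. Incubation: 4 h, 22.5 °C incubation. Read-out basis: inhibition (%) from 671 over 617 nm ratio. Measured by: TR-FRET, excitation 340 nm, emission 617 and 671 nm.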
# Starred values were filed as active, the others as inactive; . = not tested or not shown. Sampled rows, rich in hits. Any-hit rate of the full collection: about 1.9%.
SMILES,EBNA-1 inh,PP1 counter,NS3 helicase inh,ZTA DNA inh,core dimer inh
CC(=O)c1ccc(OCc2cc(C(=O)N3CCCCC3c3cccnc3)no2)cc1 (stereo not given),-9.2,-3.6,-3.0,-3.0,4.3
O=C(Nc1cc(S(=O)(=O)N2CCCCC2)ccc1O)c1ccccc1NS(=O)(=O)c1ccc(F)cc1,0.9,6.8,-0.3,17.9,21.9
CN1CCN(C(=O)CSc2nc(-c3cccs3)ccc2C#N)CC1,-0.5,-1.9,3.0,-6.1,53.0*
COc1ccccc1-c1nnc(NC(=O)c2ccc(S(=O)(=O)N(C)CC3CCCO3)cc2)o1 (stereo not given),2.7,16.8*,8.4,0.5,4.3
Cc1cc(N/N=C/c2ccc(N(C)C)cc2)nc(NCc2ccccc2)n1,-10.6,16.3*,-63.3,-17.7,-5.2
CSCCC(NC(=O)c1ccc(Br)cc1)C(=O)O (stereo not given),-9.0,0.4,7.1,9.5,-10.9
CCN1CCN(Cc2ccc(NC(=O)c3cc(NC(=O)c4ccno4)cc(OC)c3)cc2C(F)(F)F)CC1,10.8,0.7,.,0.7,-13.3
Cc1ccc(Nc2nc3ccccc3n3nnnc23)cc1,34.2*,-1.7,7.5,-1.6,-0.2
Cc1cc(C(=O)NCC(c2ccco2)N2CCCC2)c2ccccc2n1 (stereo not given),.,-6.5,.,11.1,.
O=C(COC(=O)c1ccc(NS(=O)(=O)c2cccs2)cc1)NCc1ccco1,7.2,13.4,28.8,-1.0,71.7*
CC1(C)Cc2c(sc3[nH]c(=O)n(CC(=O)NCC4CCCO4)c(=O)c23)CO1 (stereo not given),-7.1,-0.1,-6.6,-26.3,-7.6
Cn1cnnc1SCc1ccc(-c2ccc(Br)cc2)o1,2.6,5.7,23.8,11.7,64.0*
FC(F)(F)c1ccccc1-n1ccnc1,-11.0,-3.4,.,10.0,-4.8
C#CCOCCOCCOCCNc1nc(N2CCN(C(=O)[C@H](Cc3cc4ccccc4[nH]3)n3cc([C@@H](N)C(C)CC)nn3)CC2)nc(N2CCN(C(=O)[C@H](Cc3cc4ccccc4[nH]3)n3cc([C@@H](N)CC(C)C)nn3)CC2)n1 (stereo not given in full),4.2,19.4*,-73.7,15.1,-30.1
COCCN(Cc1cc2ccc(C)cc2n2nnnc12)Cc1nnnn1C(C)(C)C,-16.5,-3.5,4.4,-1.6,1.3
Cc1ccccc1NC(=O)c1c(C)[nH]c(=S)c(C#N)c1-c1ccco1,1.1,1.8,49.1*,1.7,16.2
N#CC1=C(c2ccc(-c3ccccc3)cc2)COC1=O,3.5,5.0,26.6,5.5,51.9*
CCn1c(SCC(=O)NCc2ccccc2)nnc1-c1cccnc1,-10.1,-2.7,1.2,-20.8,-4.1
Cc1ccc(S(=O)(=O)Nc2cccnc2)cc1C,-0.4,3.9,-6.7,-1.5,-10.0
Cc1ccc(C(=O)NCC(=O)N/N=C/c2cccs2)cc1C,-4.9,0.9,3.0,-9.0,0.7
O=C(/C=C/c1ccc(O)c(O)c1)c1ccccc1O,-9.7,4.8,-9.9,4.8,0.2
Cc1cc(SCc2ccc(Cl)cc2)nc(=O)[nH]1,3.3,-1.5,13.6,-15.0,-1.5
CCC1CCCCN1S(=O)(=O)c1ccc(C(=O)Nc2nnc(C3=COCCO3)o2)cc1 (stereo not given),-1.9,16.7*,29.4,3.3,1.9
Cc1cccc(C)c1N1C(=O)[C@@H]2C(c3ccccc3Cl)=NO[C@@H]2C1=O,8.3,-3.0,-0.6,8.1,1.5
CCCn1c(/C=C/c2ccccc2)nc2ccccc21,1.7,-4.0,8.8,10.9,1.7
SMILES,EBNA-1 inh,PP1 counter,NS3 helicase inh,ZTA DNA inh,core dimer inh
COc1ccc(CC(=O)Nc2ccc(-c3nnc(-c4ccccc4)o3)cc2)cc1OC,12.6,2.7,5.2,7.6,82.7*
COc1ccc(OC)c(N2C(=O)[C@@H]3C(c4ccccc4Cl)=NO[C@@H]3C2=O)c1,9.0,1.0,13.6,-3.5,76.5*
Cc1sc2nc(SCc3ccccc3)n(Cc3ccco3)c(=O)c2c1C,7.0,1.4,3.1,4.4,-4.7
O=C(c1ccc(-c2ccc(Cl)cc2)o1)N1CCN(c2ccc([N+](=O)[O-])cc2Cl)CC1,6.8,16.2*,-0.4,10.5,20.7
N#Cc1c(N)sc(=S)c2c1CCN(Cc1ccccc1)C2,-8.2,19.8*,.,-5.0,56.7*
S=c1nc[nH]c2c1sc1nc(N3CCOCC3)c3c(c12)CCCC3,6.6,-1.3,15.1,3.7,61.1*
O=C(Nc1nnc(-c2ccc(Br)cc2)o1)c1cccc(N2C(=O)CCC2=O)c1,-12.7,0.5,.,2.9,-5.4
Cc1ccn2c(NC3CCCC3)c(-c3ccccn3)nc2c1,-1.7,14.2,3.3,-5.2,-4.7
COc1cccc(NC(=O)c2nnn(CC(=O)Nc3cc(C)cc(C)c3)c2N)c1,-3.6,5.5,-10.4,-3.1,-6.7
CCN(C(=O)COC(=O)c1cc2c(s1)CCCCC2)C1CCS(=O)(=O)C1 (stereo not given),4.4,0.9,-1.6,-6.8,-10.2
CCCCNCCOCCOc1ccccc1-c1ccccc1,33.6*,0.7,-16.3,-3.7,-10.3
CC(C)c1ccccc1NCC(=O)N1CCN(Cc2ccccc2)CC1,-2.0,0.7,-12.9,-8.5,-3.2
O=C(Nc1ccc2c(c1)CN(Cc1ccc(CO)o1)CC2)c1ccc(C(F)(F)F)cc1,-6.6,1.1,30.0,-17.1,57.5*
O=C(Nc1ccc(S(=O)(=O)Nc2nccs2)cc1)c1ccc(F)cc1,8.5,-1.3,4.7,0.9,12.2
O=C1C(=O)N(C/C=C/c2ccccc2)c2ccccc21,4.2,17.2*,7.5,15.4,0.6
Cc1ccccc1COc1ccc(/C(O)=C2/C(=O)C(=O)N(CCCn3ccnc3)C2c2ccco2)cc1 (stereo not given),-8.8,17.5*,.,-4.0,6.5
CCc1c(O)cc(=O)n(-c2ccccc2)c1-c1ccccc1,-1.0,9.2,14.3,-6.9,55.3*
Cc1cc(C(=O)Cn2nc(C(=O)O)c3ccccc3c2=O)c(C)n1-c1ccc(OC(F)F)cc1,-5.2,16.0*,12.8,1.6,23.9
O=C(c1cc(-c2cccc(Cl)c2)nc2ccccc12)N1CCN(c2ccccn2)CC1,-17.9,-2.3,-12.3,1.2,21.1
O=C(COc1coc(CN2CCN(c3ccccc3)CC2)cc1=O)NC1CCCC1,0.5,-4.8,.,11.5,-2.7
COC(=O)CC1C(=O)NCCN1C(=O)OC(C)(C)C (stereo not given),3.7,-0.2,-5.9,-17.8,-8.1
Cc1cc(NC(=O)CSc2nc3ccccc3c(=O)n2-c2ccccc2)no1,-3.6,0.4,1.6,-2.8,0.9
Cc1ccccc1C(=O)Nc1nnc(CC(=O)N/N=C/c2cn(Cc3ccccc3)c3ccccc23)s1,6.6,15.5*,-8.3,-7.7,33.1
COc1cc(C2C(C(=O)c3ccc(C)o3)=C(O)C(=O)N2c2cc(C)on2)cc(Br)c1O (stereo not given),-3.2,4.8,19.5,-3.7,-0.4
COc1ccc(C(=O)NC(CC(=O)O)c2cc([N+](=O)[O-])ccc2Cl)c(SC)c1 (stereo not given),0.1,-1.6,8.5,15.9,5.8
COc1ccc(-c2cc(C(F)(F)F)c3c(n2)sc2c(O)cc(=O)[nH]c23)c(OC)c1,-11.7,14.9,33.7,-18.2,48.0*
CCOc1ccc(C2/C(=C(\O)c3ccc4c(c3)OCCO4)C(=O)C(=O)N2CCN2CCOCC2)cc1OCC (stereo not given),-3.4,0.8,10.7,1.2,2.2
COC(=O)c1cccc(C23CC4(C2)[C@H](CN(Cc2cccnc2)[C@@H]4c2ccccc2)C3c2ccccc2)c1 (stereo not given in full),14.2,16.5*,.,8.6,14.2

# Screens: PubChem, The Scripps Research Institute Molecular Screening Center
